# Measured values taken from ChEMBL document CHEMBL1156194, “Discovery of a new series of Aurora inhibitors through truncation of GSK1070916” (Bioorg Med Chem Lett, 2010).
# Active and inactive are the calls of the source. The calls are words filed in the database; no cut-off is given here.
# Columns and labels:
# [1] = molecular target: T1, Aurora kinase A/Targeting protein for Xklp2 (Homo sapiens, UniProt O14965); assay: Inhibition of human recombinant aurora A/TPX2 complex after 120 mins by IMAP fluorescence polarization assay; assay type: protein-complex assay
# T1 sequence (O14965 whole entry): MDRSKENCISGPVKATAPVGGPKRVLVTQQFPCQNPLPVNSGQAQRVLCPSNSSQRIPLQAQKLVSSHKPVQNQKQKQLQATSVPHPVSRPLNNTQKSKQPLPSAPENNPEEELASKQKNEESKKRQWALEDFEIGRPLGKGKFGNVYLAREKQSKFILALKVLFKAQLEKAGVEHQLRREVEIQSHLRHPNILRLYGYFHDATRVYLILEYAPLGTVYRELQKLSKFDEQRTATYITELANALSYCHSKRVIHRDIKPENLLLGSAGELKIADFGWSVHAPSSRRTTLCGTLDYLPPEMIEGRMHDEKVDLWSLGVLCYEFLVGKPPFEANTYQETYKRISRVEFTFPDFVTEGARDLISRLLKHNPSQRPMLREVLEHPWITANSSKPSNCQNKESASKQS
# T1 sequence (Q9ULW0 whole entry): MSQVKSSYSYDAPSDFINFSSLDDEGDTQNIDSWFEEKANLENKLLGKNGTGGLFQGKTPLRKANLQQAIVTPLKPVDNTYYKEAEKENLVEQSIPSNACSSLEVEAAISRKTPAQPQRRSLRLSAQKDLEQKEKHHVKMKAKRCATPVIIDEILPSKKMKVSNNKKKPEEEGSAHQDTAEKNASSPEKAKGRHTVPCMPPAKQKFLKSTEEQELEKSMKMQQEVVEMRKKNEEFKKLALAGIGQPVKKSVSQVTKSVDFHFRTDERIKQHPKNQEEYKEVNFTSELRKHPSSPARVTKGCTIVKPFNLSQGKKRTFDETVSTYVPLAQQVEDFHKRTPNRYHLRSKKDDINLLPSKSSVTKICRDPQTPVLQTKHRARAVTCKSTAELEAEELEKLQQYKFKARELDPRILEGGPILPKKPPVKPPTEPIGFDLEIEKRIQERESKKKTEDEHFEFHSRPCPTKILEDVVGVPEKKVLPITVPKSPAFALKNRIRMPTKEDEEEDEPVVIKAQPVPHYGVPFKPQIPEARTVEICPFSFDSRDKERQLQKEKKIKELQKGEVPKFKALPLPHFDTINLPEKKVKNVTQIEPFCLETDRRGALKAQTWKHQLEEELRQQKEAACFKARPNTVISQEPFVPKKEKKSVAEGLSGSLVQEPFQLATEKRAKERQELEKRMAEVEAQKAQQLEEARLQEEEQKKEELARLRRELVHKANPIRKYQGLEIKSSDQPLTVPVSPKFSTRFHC
# [2] = molecular target: Aurora kinase B/Inner centromere protein (Homo sapiens, UniProt Q96GD4); assay: Inhibition of human recombinant aurora B/INCENP complex after 120 mins by IMAP fluorescence polarization assay; assay type: protein-complex assay
# Aurora kinase B = Aurora kinase B (Homo sapiens, UniProt Q96GD4); assay: Inhibition of aurora B assessed as inhibition of histone H3 phosphorylation by ELISA based cellular mechanistic assay
# In short: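 Cellular mechanistic assay: ELISA measuring intracellular Aurora B activity through phosphorylation of histone H3, an Aurora B-specific substrate. IC50 values are averages of at least two experiments.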
# A549 [3] = assay: Cytotoxicity against human A549 cells in presence of 10% human serum; assay type: functional, cell-based
# In short: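 A549 cell proliferation assay run in 10% human serum. EC50 values are averages of at least two experiments, in nM.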
# A549 [4] = assay: Cell cycle arrest in human A549 cells assessed as sub-2N DNA accumulation at 5 times EC50 after 48 hrs by FACS analysis relative to control; assay type: functional
# In short: (§1)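 A549 lung tumour cells treated at 5× the compound's EC50 from the cell proliferation assay, alongside a DMSO control. Cell cycle profile read after 48 h by FACS. Values are the percentage of cells with sub-2N, 2N, 2N to 4N, 4N and >4N DNA content.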
# A549 [5] = assay: Cell cycle arrest in human A549 cells assessed as 2N DNA accumulation at 5 times EC50 after 48 hrs by FACS analysis relative to control; assay type: functional; in short: as §1
# A549 [6] = assay: Cell cycle arrest in human A549 cells assessed as 2N to 4N DNA accumulation at 5 times EC50 after 48 hrs by FACS analysis relative to control relative to control; assay type: functional; in short: as §1
# A549 [7] = assay: Cell cycle arrest in human A549 cells assessed as 4N DNA accumulation at 5 times EC50 after 48 hrs by FACS analysis relative to control; assay type: functional; in short: as §1
# A549 [8] = assay: Cell cycle arrest in human A549 cells assessed as greater than 4N DNA accumulation at 5 times EC50 after 48 hrs by FACS analysis relative to control; assay type: functional; in short: as §1
# A549 [9] = assay: Cell cycle arrest in human A549 cells assessed as multipolar spindle accumulation at 37 nM after 24 hrs by immunofluorescent staining microscopy; assay type: functional, cell-based
# In short: (§2)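 A549 tumour cells treated at 12, 37 or 110 nM for 24 h. Cells stained with α-tubulin antibody for mitotic spindles, pericentrin antibodies for centrosomes, and […] for DNA. Mitotic phenotype scored by immunofluorescence.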
# A549 [10] = assay: Cell cycle arrest in human A549 cells assessed as multipolar spindle accumulation at 12 nM after 24 hrs by immunofluorescent staining microscopy; assay type: functional, cell-based; in short: as §2
# A549 [11] = assay: Cell cycle arrest in human A549 cells assessed as malformed bipolar and monopolar spindle mixture accumulation at 110 nM after 24 hrs by immunofluorescent staining microscopy; assay type: functional, cell-based; in short: as §2
# Rattus norvegicus = assay: Dose normalized AUC in po dosed rat; assay type: ADME, organism-based; details: in vivo
# [12] = Oral bioavailability in rat; assay type: ADME, organism-based; details: in vivo
# [13] = Blood clearance in po dosed rat; assay type: ADME, organism-based; details: whole blood
# Aurora kinase B, sequence (Q96GD4 whole entry): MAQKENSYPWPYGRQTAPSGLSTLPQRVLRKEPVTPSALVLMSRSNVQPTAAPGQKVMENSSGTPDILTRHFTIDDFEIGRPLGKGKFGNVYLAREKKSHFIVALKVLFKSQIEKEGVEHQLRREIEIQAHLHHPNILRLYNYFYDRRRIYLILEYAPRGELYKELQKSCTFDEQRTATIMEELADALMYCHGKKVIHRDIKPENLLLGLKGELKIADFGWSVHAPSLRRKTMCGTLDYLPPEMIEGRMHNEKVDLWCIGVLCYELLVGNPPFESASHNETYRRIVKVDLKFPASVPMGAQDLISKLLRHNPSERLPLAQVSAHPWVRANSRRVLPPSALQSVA
# Aurora kinase B/Inner centromere protein, sequence (Q96GD4 whole entry): as above
# Aurora kinase B/Inner centromere protein, sequence (Q9NQS7 whole entry, further chain): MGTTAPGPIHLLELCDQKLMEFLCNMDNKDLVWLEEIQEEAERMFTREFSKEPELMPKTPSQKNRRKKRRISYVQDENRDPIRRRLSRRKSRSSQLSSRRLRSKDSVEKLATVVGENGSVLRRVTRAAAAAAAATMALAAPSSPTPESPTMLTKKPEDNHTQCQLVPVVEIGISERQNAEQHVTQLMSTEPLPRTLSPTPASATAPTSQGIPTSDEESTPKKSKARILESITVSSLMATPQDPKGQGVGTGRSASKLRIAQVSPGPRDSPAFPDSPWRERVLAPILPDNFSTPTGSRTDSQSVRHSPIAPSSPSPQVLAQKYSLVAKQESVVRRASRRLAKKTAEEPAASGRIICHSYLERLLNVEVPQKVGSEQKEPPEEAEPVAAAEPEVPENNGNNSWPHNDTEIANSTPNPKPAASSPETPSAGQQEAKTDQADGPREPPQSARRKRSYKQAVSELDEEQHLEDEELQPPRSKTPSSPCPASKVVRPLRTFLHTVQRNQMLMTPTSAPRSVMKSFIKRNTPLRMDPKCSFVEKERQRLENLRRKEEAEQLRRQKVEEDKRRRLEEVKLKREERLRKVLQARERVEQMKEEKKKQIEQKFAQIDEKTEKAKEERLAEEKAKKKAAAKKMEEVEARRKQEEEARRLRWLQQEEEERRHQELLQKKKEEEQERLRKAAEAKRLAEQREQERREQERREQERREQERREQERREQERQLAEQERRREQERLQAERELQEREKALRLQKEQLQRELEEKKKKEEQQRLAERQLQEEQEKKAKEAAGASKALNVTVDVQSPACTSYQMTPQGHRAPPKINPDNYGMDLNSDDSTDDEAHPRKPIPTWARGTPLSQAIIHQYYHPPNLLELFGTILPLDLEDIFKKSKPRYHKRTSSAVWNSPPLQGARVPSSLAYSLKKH
SMILES,IC50 [1],IC50 ([2]; read-out: IC50),IC50 (Aurora kinase B),IC50 ([2]; read-out: pIC50 (converted)),EC50 (A549 [3]),Activity (A549 [4]),Activity (A549 [5]),Activity (A549 [6]),Activity (A549 [7]),Activity (A549 [8]),Activity (A549 [9]),Activity (A549 [10]),Activity (A549 [11]),AUC (Rattus norvegicus),bioavailability [12],CL/F [13]
c1cc(-c2cn[nH]c2)c2cc[nH]c2n1,584 nM,782 nM,13400 nM,–,2570 nM,–,–,–,–,–,–,–,–,–,–,–
CCn1cc(-c2ccnc3[nH]ccc23)c(-c2ccc(NC(=O)Nc3ccccc3)cc2)n1,–,–,–,2 nM,–,–,–,–,–,–,–,–,–,–,–,–
CN(C)Cc1ccc(-c2cc3c(-c4cnn(C)c4)ccnc3[nH]2)cc1,76 nM,5.9 nM,169 nM,–,24 nM,30%,32%,7%,29%,2%,–,–,–,139 ng·h/mL/mg/kg,72%,86 mL/min/kg
Cn1cc(-c2ccnc3[nH]ccc23)cn1,982 nM,802 nM,6160 nM,–,11700 nM,–,–,–,–,–,–,–,–,–,–,–

# Now from value to compound, other results behind:
IC50 [1],IC50 ([2]; read-out: IC50),IC50 (Aurora kinase B),IC50 ([2]; read-out: pIC50 (converted)),SMILES,EC50 (A549 [3]),Activity (A549 [4]),Activity (A549 [5]),Activity (A549 [6]),Activity (A549 [7]),Activity (A549 [8]),Activity (A549 [9]),Activity (A549 [10]),Activity (A549 [11]),AUC (Rattus norvegicus),bioavailability [12],CL/F [13]
128 nM,5.7 nM,104 nM,–,CN(C)Cc1cccc(-c2cc3c(-c4cnn(C)c4)ccnc3[nH]2)c1,134 nM,36%,13%,4%,43%,3%,–,–,–,–,–,–
–,3.2 nM,32 nM,–,CCn1cc(-c2ccnc3[nH]c(-c4cccc(CN(C)C)c4)cc23)c(-c2ccc(NC(=O)N(C)C)cc2)n1 [GSK-1070916],7 nM,21%,6%,3%,23%,47%,–,–,–,–,–,–
7.9 nM,0.61 nM,9 nM,–,CN(C)Cc1ccc(-c2cc3c(-c4cnn(C)c4)c(Cl)cnc3[nH]2)cc1,13 nM,27%,14%,5%,40%,15%,Active,Active,–,–,–,–
6.2 nM,0.51 nM,67 nM,–,CN(C)Cc1cccc(-c2cc3c(-c4cnn(C)c4)c(Cl)cnc3[nH]2)c1,21 nM,34%,6%,4%,26%,30%,Active,–,Active,–,–,–
> 10000 nM,26 nM,–,–,CCn1cc(-c2ccnc3[nH]ccc23)c(-c2ccc(NC(=O)N(C)C)cc2)n1,1530 nM,–,–,–,–,–,–,–,–,–,–,–
